Results published in ChEMBL document CHEMBL1143884, “Pyrimidine-based inhibitors of CaMKIIdelta” (Bioorg Med Chem Lett, 2008).

How the values were obtained:
[1] = molecular target: T1, Calcium/calmodulin-dependent protein kinase type II subunit delta (Homo sapiens, UniProt Q13557); experiment: Inhibition of cloned CaMK2delta
Procedure, shortened: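 Radiometric filter-binding assay. Recombinant CaMKIIδ in 50 mM PIPES pH 7, 0.2 mg/ml BSA, 1 mM DTT, preincubated with inhibitor. Reaction started with buffer containing MgCl2, ATP, CaCl2, calmodulin, [His5]Autocamtide-2 substrate and [γ-33P]ATP, run 3 min at RT. Stopped on P81 phosphocellulose filter, washed with 1% phosphoric acid, counted by scintillation.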

[2] = molecular target: T1, Calcium/calmodulin-dependent protein kinase type II subunit delta; experiment: Inhibition of CaMK2delta-mediated vimentin phosphorylation in human HL2 cells at 5 uM after 1 hr by ELISA; type: cell-based
[3] = molecular target: T1, Calcium/calmodulin-dependent protein kinase type II subunit delta; experiment: Inhibition of CaMK2delta-mediated vimentin phosphorylation in human HL2 cells after 1 hr by ELISA; type: cell-based
Procedure, shortened: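 HL-2 cells preincubated 1 h at 37 °C with inhibitor at increasing concentrations, then CaMKII activated with ionomycin for 15 min at 37 °C. Cells lysed in ice-cold lysis buffer and frozen at −80 °C before read-out.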

T1 sequence (Q13557 whole entry): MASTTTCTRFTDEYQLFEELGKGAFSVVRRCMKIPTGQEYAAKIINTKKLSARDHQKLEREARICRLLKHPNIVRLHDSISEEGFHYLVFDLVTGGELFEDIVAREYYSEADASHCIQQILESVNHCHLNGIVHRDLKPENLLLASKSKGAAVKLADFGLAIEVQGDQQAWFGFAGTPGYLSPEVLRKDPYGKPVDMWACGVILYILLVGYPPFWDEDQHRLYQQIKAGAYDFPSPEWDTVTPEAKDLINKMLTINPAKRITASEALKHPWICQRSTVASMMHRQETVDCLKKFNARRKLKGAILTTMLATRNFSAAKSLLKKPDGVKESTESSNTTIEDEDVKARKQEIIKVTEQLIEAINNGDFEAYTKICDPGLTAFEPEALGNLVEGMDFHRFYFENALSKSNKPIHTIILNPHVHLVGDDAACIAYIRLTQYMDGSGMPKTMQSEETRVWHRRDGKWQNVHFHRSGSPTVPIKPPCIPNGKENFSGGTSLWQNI

| IC50 [1] [nM] | inhibition [2] [%] | IC50 [3] [nM] | SMILES |
| --- | --- | --- | --- |
| 390 | – | – | O=C(O)c1ccc(-c2ccnc(Nc3ccncc3)n2)cc1 |
| 13000 | – | – | C[C@H](Nc1cc(Nc2nccc(-c3cccc(C(=O)O)c3)n2)ccn1)c1ccccc1 |
| 660 | – | – | Nc1cccc(-c2ccnc(Nc3cccc(Cl)c3)n2)c1 |
| 2870 | – | – | C[C@H](Nc1cc(Nc2nccc(-c3ccc(Cl)cc3)n2)ccn1)c1ccccc1 |
| 720 | – | – | CNC(=O)c1ccc(-c2ccnc(Nc3ccnc(N[C@@H](C)c4ccccc4)c3)n2)cc1 |
| 66 | – | – | Nc1cc(Nc2nccc(-c3ccc(C(=O)O)cc3)n2)ccn1 |
| 170 | – | – | C[C@H](Nc1cc(Nc2nccc(-c3ccc(C(=O)NO)cc3)n2)ccn1)c1ccccc1 |
| 210 | – | – | C[C@H](Nc1cc(Nc2nccc(-c3ccc(C(=O)O)cc3)n2)ccn1)c1ccccc1 |
| > 20000 | 0 | – | COC(=O)c1ccc(-c2ccnc(Nc3ccccc3)n2)cc1 |
| 3420 | – | – | C[C@H](Nc1cc(Nc2nccc(-c3ccc(CC(=O)O)cc3)n2)ccn1)c1ccccc1 |
| 42 | 0 | – | O=C(O)c1ccc(-c2ccnc(Nc3cccc(Cl)c3)n2)cc1 |
| 12 | – | 110 | NCCNc1cccc(-c2ccnc(Nc3cccc(Cl)c3)n2)c1 |
| 64 | 0 | – | O=C(O)c1ccc(-c2ccnc(Nc3ccccc3)n2)cc1 |
| > 20000 | – | – | O=C(O)Cc1ccc(-c2ccnc(Nc3ccccc3)n2)cc1 |
| 770 | 0 | – | c1ccc(Nc2nccc(-c3ccc(-c4nnn[nH]4)cc3)n2)cc1 |
| 2220 | – | – | C[C@H](Nc1cc(Nc2nccc(-c3ccc(N(C)C)cc3)n2)ccn1)c1ccccc1 |
| 240 | – | – | Clc1cccc(Nc2nccc(-c3cccc(N4CCOCC4)c3)n2)c1 |
| 290 | 90 | – | O=C(NO)c1ccc(-c2ccnc(Nc3ccccc3)n2)cc1 |
| 1280 | – | – | C[C@H](Nc1cc(Nc2nccc(-c3cccc(F)c3)n2)ccn1)c1ccccc1 |
| 1690 | – | – | COC(=O)c1ccc(-c2ccnc(Nc3ccnc(N[C@@H](C)c4ccccc4)c3)n2)cc1 |
| 930 | – | – | Clc1cccc(Nc2nccc(-c3cccc(N4CCCCC4)c3)n2)c1 |
| > 20000 | – | – | CNC(=O)c1ccc(-c2ccnc(Nc3ccccc3)n2)cc1 |
| 9 | – | 320 | Clc1cccc(Nc2nccc(-c3cccc(N4CCNCC4)c3)n2)c1 |
| 3140 | – | – | C[C@H](Nc1cc(Nc2nccc(-c3cccc(-c4ccccc4)c3)n2)ccn1)c1ccccc1 |
| 2260 | – | – | C[C@H](Nc1cc(Nc2nccc(-c3ccc(-c4nnn[nH]4)cc3)n2)ccn1)c1ccccc1 |
| 920 | – | – | Cc1cccc(-c2ccnc(Nc3ccnc(N[C@@H](C)c4ccccc4)c3)n2)c1 |
